Results on nine compounds are retold here after ChEMBL document CHEMBL1122432, “Some adenine and adenosine methylene-bridged estrogens” (J Med Chem, 1983).

The test system of test [1] is P388. As to the kind of experiment: (§1) Concentration required for 50% Inhibition of P388 murine leukemia cells. Format: functional. As to conditions: Mus musculus, read-out: ID50 (the source's name); call rule not given here. An outline of the steps: (§2)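 Exponentially growing P388 murine leukemia cells were kept in medium with 10% horse serum and 1 μM mercaptoethanol. They were exposed to graded drug levels, and total cell numbers were counted 24 h later. IC50 is the concentration inhibiting growth by 50% over the test period.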

Test [2] concerns MCF7. As to the kind of experiment: Concentration required for 30% Inhibition of human breast cancer cell line MCF-7. The test is classed as functional. An outline of the steps: (§3)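 Human breast cancer cells were grown in glass vials in medium with 5% calf serum and treated in log phase. Compounds were dissolved in Me2SO and diluted in medium to a final solvent concentration of at most 0.2%. Growth was followed over 2-3 days, or 5 days where noted. IC30 and IC50 are the concentrations giving 30% and 50% growth inhibition. Values average two or more experiments.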

The subject of test [3] is MCF7. As to the kind of experiment: Concentration required for 50% Inhibition of human breast cancer cell line MCF-7. The test is classed as functional. As to conditions: read-out: ID50 (the source's name). An outline of the steps: as §3
For the next test, the target named is T1, Sulfotransferase 1E1 (Bos taurus, UniProt P19217).
T1 sequence (P19217 whole entry): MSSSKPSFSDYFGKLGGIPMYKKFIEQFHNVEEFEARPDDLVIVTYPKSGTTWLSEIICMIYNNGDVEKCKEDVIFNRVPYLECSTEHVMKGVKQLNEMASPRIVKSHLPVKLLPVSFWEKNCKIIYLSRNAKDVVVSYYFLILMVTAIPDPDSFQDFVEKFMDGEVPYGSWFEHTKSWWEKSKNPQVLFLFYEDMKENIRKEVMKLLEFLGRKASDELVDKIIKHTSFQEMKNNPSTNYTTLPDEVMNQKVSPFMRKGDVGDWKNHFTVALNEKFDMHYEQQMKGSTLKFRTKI
As to the kind of experiment: Inhibition of bovine estrogen sulfotransferase by the compound. A digest of the protocol:
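Inhibitor was present at a fixed concentration in 90% aqueous Me2SO. Ki values were derived with relationships for competitive inhibitors.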

Test [4] deals with MCF7. Kind of test: Concentration required for 30% Inhibition of human breast cancer cell line MCF-7; NA means no inhibition at -20 concentration. Format: functional, cell-based. An outline of the steps: as §3
Test [5] has as its system P388. The description is as §1. Format: functional, Mus musculus. An outline of the steps: as §2
Test [6] relates to MCF7. As to the kind of experiment: Inhibition of human breast cancer cell line MCF-7. The test is classed as functional. As to conditions: for IC50: read-out: ID50 (the source's name). A digest of the protocol: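 MCF-7 breast cancer cells were grown in sterile glass scintillation vials in medium with 5% calf serum and treated in log phase. Compounds were dissolved in Me₂SO and diluted in medium, with final solvent ≤0.2%. Growth was measured over 2-3 days, or 5 days where footnoted. IC₃₀/IC₅₀ is the concentration inhibiting growth by 30/50% over the test period, averaged from two or more experiments.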

Turning to `C[C@]12CC[C@@H]3c4ccc(OCCCOC[C@H]5OC(n6cnc7c(N)ncnc76)[C@H](O)[C@@H]5O)c([N+](=O)[O-])c4CC[C@H]3[C@@H]1CCC2=O` (stereo not given in full), the IC50 was determined as 15 µM with P388 [1] and 6.4 µM in the test on MCF7 [3]. For the same compound, the ID30 in the test on MCF7 [2] came to 3.6 µM. Besides, the Ki – broadly, the equilibrium dissociation constant of an inhibitor or competing ligand from its target – at Sulfotransferase 1E1 was 84 µM.
In the case of `C[C@]12CC[C@@H]3c4ccc(OCCOC[C@H]5OC(n6cnc7c(N)ncnc76)[C@H](O)[C@@H]5O)c([N+](=O)[O-])c4CC[C@H]3[C@@H]1CCC2=O` (stereo not given in full), the IC50 in the test with P388 [1] was 70 µM; with MCF7 [3], above 10 µM. In the test with MCF7 [2], this compound registered an ID30 of 11 µM. The affinity on Sulfotransferase 1E1 corresponds to a Ki of 32 µM.
Consider `C[C@]12CC[C@@H]3c4ccc(OCCCn5cnc6c(N)ncnc65)c([N+](=O)[O-])c4CC[C@H]3[C@@H]1CCC2=O`, for which the ID30 entry in the test on MCF7 [4] is “Not Active”. Besides, affinity on Sulfotransferase 1E1 was put at a Ki of 350 µM.
Regarding `C[C@]12CC[C@@H]3c4ccc(OCCn5cnc6c(N)ncnc65)c([N+](=O)[O-])c4CC[C@H]3[C@@H]1CCC2=O`, the IC50 with P388 [1] came out at 30 µM; with MCF7 [3], 10 µM. The ID30 with MCF7 [2] amounted to 7.8 µM. At Sulfotransferase 1E1, this compound showed a Ki of 1000 µM.
For the compound `C[C@]12CC[C@@H]3c4ccc(OCCCCn5cnc6c(N)ncnc65)c([N+](=O)[O-])c4CC[C@H]3[C@@H]1CCC2=O`, the ID30 with MCF7 [2] amounted to 2.1 µM. The same compound returned an ID50 in the test on P388 [5] of 5 µM. For the same compound, the IC50 in the test with MCF7 [3] was determined as 4 µM. The same compound displayed a Ki at Sulfotransferase 1E1 of 140 µM.
As to `C[C@]12CC[C@@H]3c4ccc(OCCCn5cnc6c(N)ncnc65)cc4CC[C@H]3[C@@H]1CCC2=O`, the ID30 result in the test with MCF7 [4] is listed as “Not Active”. The compound further registered a Ki at Sulfotransferase 1E1 of 1000 µM.
With `C[C@]12CC[C@@H]3c4ccc(OP(=O)(O)OP(=O)(O)OC[C@H]5O[C@@H](n6c(Br)nc7c(N)ncnc76)[C@H](O)[C@@H]5OP(=O)(O)O)cc4CC[C@H]3[C@@H]1CCC2=O`, the Ki at Sulfotransferase 1E1 was found to be 0.25 µM.
On to `COc1ccc2c(c1[N+](=O)[O-])CC[C@@H]1[C@@H]2CC[C@]2(C)C(=O)CC[C@@H]12`, for which, in the test with MCF7 [6], the ID30 is above 10 µM and the IC50 was above 10 µM.
In the same order, the values of `O=c1[nH]cc(F)c(=O)[nH]1` [FLUOROURACIL] are 0.2 µM and 0.3 µM.
